Compound activity as filed in PubChem BioAssay.
Rows were chosen to be rich in hits. Some 2.8% of all compounds tested hit in one or more screens of this group.
pPAFAH inh: pPAFAH enzyme inhibitors, primary screen, biochemical, fluorescence polarization, human. inhibition, % at 3.39 µM. Platelet-activating factor acetylhydrolase (Homo sapiens), Q13093. 1.5% of 330,000 active. recombinant pPAFAH, FP-rhodamine probe fluorescence polarization;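 active = inhibition above the mean inhibition across the screen plus 3 SD, cut at about 25% in these data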;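 note: inhibitors block binding of the rhodamine activity-based probe so polarization drops; 0% = enzyme with DMSO and 100% = wells lacking pPAFAH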
mABHD4 FP: ABHD4 inhibitors, primary screen, biochemical, fluorescence polarization, mouse. purified mABHD4, FP-Rh probe fluorescence polarization. inhibition, % at 8.92 µM. 0.54% of 370,000 active;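 active = inhibition exceeding the mean over every tested compound plus 3 SD, cut at about 30% in these data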;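 note: 0% = plate median of compound wells and 100% = S159A mutant with DMSO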
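Assay system: mouse ABHD4 enzyme, wild type / Also added: fluorescent activity-based probe FP-Rh / Doses: single nominal dose of 8.92 µM, 0.89% DMSO final / Timing: 45 min compound pre-incubation plus 60 min probe step, 25 °C / Signal: FP readout, ex 525 nm / em 598 nm / Control set: S159A mutant/DMSO as 100%, compound-well median as 0%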
PAFAH1B2 FP inh: PAFAH1B2 enzyme inhibitors, primary screen, biochemical, fluorescence polarization, human; inhibition, % at 3.39 µM; 1.2% of 340,000 active; recombinant PAFAH1B2, FP-rhodamine activity probe; AID 492953, 2010;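 active = inhibition above the mean of all tested compounds plus 3 SD, cut at about 24% in these data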;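 note: 0% = enzyme with DMSO and 100% = wells lacking PAFAH1B2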
Target sequence (P68402 whole entry, looked up): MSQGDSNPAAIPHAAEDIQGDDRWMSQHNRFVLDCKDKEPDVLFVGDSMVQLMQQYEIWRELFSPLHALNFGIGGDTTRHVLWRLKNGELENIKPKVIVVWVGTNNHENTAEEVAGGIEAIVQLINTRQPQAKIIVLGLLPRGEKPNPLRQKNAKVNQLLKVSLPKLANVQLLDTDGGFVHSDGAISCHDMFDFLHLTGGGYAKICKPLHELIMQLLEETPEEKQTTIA
HTRA1 inhibitor: HTRA1 serine protease inhibitors, primary screen, biochemical, fluorescence polarization, HTS; 0.5% of 340,000 active; Q92743; recombinant HTRA1, FP-rhodamine activity-based probe; inhibition, % at 5.96 µM; in the data active = inhibition above about 36%;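 note: 0% = enzyme with DMSO and 100% = wells lacking enzyme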
PAFAH1B3 inh: PAFAH1B3 enzyme inhibitors, primary screen, biochemical, fluorescence polarization, human; Platelet-activating factor acetylhydrolase IB subunit alpha1 (Homo sapiens), Q15102; recombinant PAFAH1B3, FP-rhodamine probe; inhibition, % at 3.39 µM; 0.28% of 340,000 active; AID 492972, 2010;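 active = inhibition above the screen-wide average of all tested compounds plus 3 SD, cut at about 25% in these data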;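 note: 0% = enzyme with DMSO only and 100% = wells lacking PAFAH1B3 protein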
Target sequence (Q15102 whole entry, looked up): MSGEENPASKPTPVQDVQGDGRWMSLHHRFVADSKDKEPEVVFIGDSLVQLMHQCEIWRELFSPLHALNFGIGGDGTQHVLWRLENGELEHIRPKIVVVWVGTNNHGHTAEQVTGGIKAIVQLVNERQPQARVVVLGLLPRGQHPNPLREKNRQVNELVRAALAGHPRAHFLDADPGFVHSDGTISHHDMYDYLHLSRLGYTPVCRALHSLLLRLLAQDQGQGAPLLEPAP
PAFAH2 inh: PAFAH2 enzyme inhibitors, primary screen, biochemical, fluorescence polarization, human. inhibition, % at 3.39 µM. 0.99% of 340,000 active. recombinant PAFAH2, FP-rhodamine activity probe. Platelet-activating factor acetylhydrolase 2, cytoplasmic (Homo sapiens), Q99487;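 active = inhibition above the mean over all tested compounds plus 3 SD, cut at about 30% in these data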;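 note: inhibitors block probe labeling of enzyme so polarization drops; 0% = enzyme with DMSO and 100% = wells lacking PAFAH2 protein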
* hit, by the source's call; x = not tested or not shown.

SMILES	pPAFAH inh	mABHD4 FP	PAFAH1B2 FP inh	HTRA1 inhibitor	PAFAH1B3 inh	PAFAH2 inh
N#Cc1ccc(OCC(=O)OCCCOC(=O)COc2ccc(C#N)cc2)cc1	32*	-2	18	0	5	4
CCCc1c(-c2ccc(O)cc2)nn(-c2ccc(O)cc2)c1-c1ccc(O)cc1	33*	x	5	4	11	1
CC(=O)/C(N=Nc1ccc(SC(F)F)cc1)=C(\C)O	3	-1	0	-8	14	0
O=C1CCCc2c1cc(-c1ccccc1)n2-c1ccccc1	5	-5	25*	-12	10	3
COc1ccccc1NS(=O)(=O)c1cc(NC(=O)C2CCC2)ccc1N1CCCCC1	-23	-12	-5	-10	-6	-20
O=C(COc1cc(O)c2c(=O)cc(-c3ccccc3)oc2c1)c1cccc([N+](=O)[O-])c1	1	2	25*	-6	3	-7
O=C(NCCC1CCCCN1S(=O)(=O)c1ccccc1)C(=O)NCc1ccc(F)cc1 (configuration not stated)	10	5	27*	-10	2	1
O=C(/C=C/c1ccc(F)cc1)NC(=S)NNC(=O)[C@H]1C[C@@H]1c1ccccc1	6	-3	59*	15	4	0
O=C(COC(=O)c1ccc([N+](=O)[O-])o1)NC1CCCCC1	12	5	8	14	15	29
CC1CCN(C(=O)COC(=O)c2ccc([N+](=O)[O-])o2)CC1	28*	-3	7	18	12	0
Cc1ccc(N2C(=O)C3CCC(C)(C2=O)C3(C)C)cc1 (configuration not stated)	-1	4	-2	7	0	8
N[C@H](C(=O)N[C@@H](Cc1ccccc1)C(=O)N1CCC2CCN(S(=O)(=O)c3ccccc3)CC21)c1ccccc1 (some centres not stated)	x	1	x	x	x	x
Clc1ccc(CSc2nnc(-c3cccs3)o2)cc1Cl	x	2	x	x	x	x
COc1cccc(C(=O)NCCN2C(=O)C3C4C=CC(C4)C3C2=O)c1 (configuration not stated)	x	-2	x	x	x	x
CCc1ccc(S(=O)(=O)/N=C2\C=CC(=O)c3ccccc32)cc1	40*	x	x	x	x	x
Cc1ccc(C)c(S(=O)(=O)N2CCN(C(=O)c3ccc(N4CCCC4)c([N+](=O)[O-])c3)CC2)c1	25*	12	3	-16	3	-8
CCOC(=O)N1CCN(C(=O)C[C@H]2C[C@@]3(C(=O)OC)C(=C[C@H](C4CCCC4)O[C@@H]3C)N(CCc3ccc(OC)c(OC)c3)C2=O)CC1	x	3	x	x	x	x
Cc1ccc(SCCC(=O)Nc2ccccc2Br)cc1	3	-2	26*	-15	8	2
CCC1OC23CCCCC2C(C#N)(C(=N)O3)C1(C#N)C#N (configuration not stated)	9	15	34*	28	33*	48*
CC(C)C(OC(=O)c1nsc(Cl)c1Cl)C(=O)NCc1ccccc1 (configuration not stated)	26*	-3	5	-4	6	11
CC(=O)c1ccc(NS(=O)(=O)c2ccc(C)cc2)cc1	-1	1	13	-1	3	-8
O=C(CSc1nnc(COc2ccccc2)n1Cc1ccco1)Nc1ccc2c(c1)OCO2	x	2	x	x	x	x
C[C@H]1C2CC(OC(=O)Nc3ccc4c(c3)OCO4)C(C2)[C@H]2CCCCN21 (some centres not stated)	x	0	x	x	x	x
C=CCN1C(=O)[C@@H](CC(=O)NCCCC)[C@]2(C(=O)OCC)CCCCC/C=C/12	x	-1	x	x	x	x
COc1cccc(N2CC(C(=O)Nc3ccc(C(=O)OC(C)C)cc3)CC2=O)c1 (configuration not stated)	25*	-11	-3	-15	9	3
SMILES	pPAFAH inh	mABHD4 FP	PAFAH1B2 FP inh	HTRA1 inhibitor	PAFAH1B3 inh	PAFAH2 inh
COc1ccc(Nc2nc3ccccc3nc2NS(=O)(=O)c2cccs2)c(OC)c1	9	18	-4	6	11	15
N/C(Cc1ccc([N+](=O)[O-])cc1)=N\OC(=O)c1ccc(Br)cc1	30*	5	3	-6	6	41*
N#Cc1ccc(/C=C2\CC3(OC(=O)c4ccco4)CCCN2C3)cc1 (configuration not stated)	x	2	x	x	x	x
CC(C)[C@H]1/C(=C/C2CC2)N2C(=O)C[C@@H](c3ccccc3)N=C2N1Cc1ccc2c(c1)OCO2	x	-3	x	x	x	x
COC(=O)[C@H](C(C)C)N1Cc2nnn(Cc3ccc(C)cc3)c2-c2cc(F)ccc2S1(=O)=O	x	-2	x	x	x	x
O=C(NC(n1ccc(=O)[nH]c1=O)C(Cl)(Cl)Cl)C12CC3CC(CC(C3)C1)C2 (configuration not stated)	8	0	27*	-7	6	-4
Cc1cccc(C2C3=C(Nc4[nH]n(-c5ccccc5)c(=O)c42)c2ccccc2C3=O)c1 (configuration not stated)	x	43*	52*	32	21	62*
O=C(CSc1ccccc1)NC1CCCCN(Cc2ccc(Cl)cc2)C1=O (configuration not stated)	x	0	x	x	x	x
CCCC1CCC2(CCC(=O)N2CCO)CC1 (configuration not stated)	x	3	x	x	x	x
O=C(N[C@H](C(=O)N1CCC[C@H]1C(=O)NC1CCCC1)c1ccccc1)C1CCCC1	x	-8	x	x	x	x
O=C(O)c1cc(NS(=O)(=O)c2cccs2)cc(NS(=O)(=O)c2cccs2)c1	3	7	25*	5	3	11
O=C1N/C(=N/NC(=O)c2cccc3ccccc23)S/C1=C\c1ccccc1OCc1ccccc1	x	5	14	8	26*	10
CCN(CC)c1ccc(-c2nn3c(-c4ccccc4Cl)nnc3s2)cc1	x	10	x	x	x	x
O=S(=O)(Nc1ccc(O)c2ccccc12)c1cccs1	20	46*	13	24	6	10
Cc1ccc(S(=O)(=O)n2ccc(-c3c(-c4ccccc4)noc3C)n2)cc1	x	-10	x	x	x	x
O=[N+]([O-])c1ccc(/C=N/Nc2nc(NCc3ccccc3)nc(N3CCOCC3)n2)cc1	-1	3	7	6	0	6
Cc1ccc(S(=O)(=O)N(C)C)cc1NC(=O)COC(=O)CCC1CCCCC1	33*	-1	1	-10	8	21
COc1ccc(C(=O)NNS(=O)(=O)c2ccc(OC)cc2)cc1	3	0	4	7	10	-1
CC(=O)Nc1ccc(C(=O)N/N=C/c2cc(Br)cc(Br)c2O)cc1	12	5	5	21	6	9
O=C(Nc1ccc2nc(-c3ccco3)c(-c3ccco3)nc2c1)NC1CC1	x	x	21	51*	36*	35*
